This note sets out measurements from ChEMBL document CHEMBL4354879, “Bioisosteric Discovery of NPA101.3, a Second-Generation RET/VEGFR2 Inhibitor Optimized for Single-Agent Polypharmacology” (J Med Chem, 2020).

pIC50: −log10 of the molar value. Calls of active or inactive are those of the source. No cut-off for these calls is given here.

The species named for one series is Homo sapiens. Kind of series: Inhibition of CCDC6/RET isoform 9 (unknown origin) expressed in mouse NIH/3T3 cells assessed as reduction in RET phosphorylation at Y905 residue at 1 to 100 nM measured after 2 hrs by Western blot analysis. The format is cell-based. The procedure, abridged: (§1)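 Serum-starved RAT1 (RET point mutants) or NIH3T3 (RET rearrangements) cells expressing short RET-9 isoform, treated 2 h; 50 μg total lysate immunoblotted with anti-phospho-Y1062 and anti-phospho-Y905 RET antibodies, normalized to total RET; ECL detection. Compound from 50 mM DMSO stock diluted in growth medium.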
(Immunoblotting shows a protein as a band on a membrane.)

Series [1] has as its target T1, SHC-transforming protein 1 (Homo sapiens) (UniProt P29353).
T1 sequence (whole entry): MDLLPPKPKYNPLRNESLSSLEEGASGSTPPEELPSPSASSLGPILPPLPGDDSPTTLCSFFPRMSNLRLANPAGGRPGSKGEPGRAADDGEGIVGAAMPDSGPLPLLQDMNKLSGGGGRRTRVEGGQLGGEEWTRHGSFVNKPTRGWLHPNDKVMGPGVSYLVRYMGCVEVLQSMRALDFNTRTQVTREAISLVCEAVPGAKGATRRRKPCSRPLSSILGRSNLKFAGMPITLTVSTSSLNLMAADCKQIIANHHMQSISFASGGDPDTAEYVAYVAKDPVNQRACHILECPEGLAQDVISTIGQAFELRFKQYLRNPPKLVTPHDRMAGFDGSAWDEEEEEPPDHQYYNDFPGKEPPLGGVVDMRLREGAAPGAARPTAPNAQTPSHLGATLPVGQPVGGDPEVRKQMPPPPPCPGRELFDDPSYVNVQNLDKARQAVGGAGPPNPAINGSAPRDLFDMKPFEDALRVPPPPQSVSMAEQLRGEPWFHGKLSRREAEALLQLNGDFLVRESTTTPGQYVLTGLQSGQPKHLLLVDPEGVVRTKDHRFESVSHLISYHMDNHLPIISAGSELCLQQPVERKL
Kind of series: Effect on SHC phosphorylation in RET deficient human PC9 cells at 1 to 100 nM measured after 2 hrs by western blot analysis.

Series [2] relates to Proto-oncogene tyrosine-protein kinase receptor Ret (Homo sapiens), P07949 [V804L]. Briefly: Inhibition of RET isoform 9 V804L mutant (unknown origin) expressed in rat Rat1 assessed as reduction in RET phosphorylation at Y905 residue at 1 to 100 nM measured after 2 hrs by Western blot analysis. It counts as cell-based. The procedure, abridged:
as §1

Series [3] is described as follows: Toxicity in BALB/c nu/nu mouse assessed as change in globulin level at 10 mg/kg, po administered daily for 7 days. The format is organism-based. As to conditions: in vivo, 168 h.
Series [4] deals with T2, Vascular endothelial growth factor receptor 2 (Homo sapiens, UniProt P35968). Kind of series: Inhibition of recombinant human VEGFR2 expressed in HEK293 cells assessed as reduction in VEGFA-induced VEGFR2 autophosphorylation at 1 to 10 nM preincubated for 2 hrs followed by VEGFA-stimulation and measured after 15 mins by Western blot analysis. The format is cell-based. A digest of the protocol: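 HEK293 transiently transfected with human VEGFR2; 36 h post-transfection serum-starved 12 h, compound or vehicle 2 h, then VEGFA 100 ng/mL for 15 min; lysates blotted for phospho-VEGFR2, normalized to total VEGFR2.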

In series [5] the target is T2, Vascular endothelial growth factor receptor 2. Kind of series: Inhibition of recombinant human His-tagged VEGFR2 cytoplasmic domain (789 to 1356 residues) expressed in baculovirus expression system using peptide substrate preincubated for 60 mins followed by substrate addition by microfluidic assay.
Series [6] can be described thus: Toxicity in BALB/c nu/nu mouse assessed as change in alkaline phosphatase level at 10 mg/kg, po administered daily for 7 days. It counts as organism-based. As to conditions: in vivo, 168 h. A digest of the protocol:
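Mice dosed orally with 10 mg/kg/day for 7 days; standard blood markers of organ damage measured.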

Series [7] relates to Proto-oncogene tyrosine-protein kinase receptor Ret (Homo sapiens), P07949 [A883F]. Briefly: Inhibition of RET isoform 9 A883F mutant (unknown origin) expressed in rat Rat1 assessed as reduction in RET phosphorylation at Y905 residue at 1 to 100 nM measured after 2 hrs by Western blot analysis. The format is cell-based. A digest of the protocol:
as §1

The subject of the next series is Mus musculus. Briefly: In vivo inhibition of RET isoform 9 C634Y mutant transfected in mouse NIH/3T3 cells implanted BALB/c nu/nu mouse assessed as reduction in RET phosphorylation at Y1062 residue at 3 mg/kg, po administered once daily via gavage for 2 days measured 3 hrs post-last dose by Western blot analysis.
Series [8] concerns Proto-oncogene tyrosine-protein kinase receptor Ret (Homo sapiens), P07949 [C634W]. Kind of series: Inhibition of Ret isoform 9 C634W mutant in human TT cells assessed as reduction in phosphorylation at Y1062 residue at 0.3 to 30 nM measured after 2 hrs by Western blot analysis. The format is cell-based.
In a further series the test system is BaF3. Kind of series: Inhibition of NCOA4/RET […] (unknown origin) expressed in mouse BAF3 cells assessed as reduction in RET phosphorylation at Y905 residue at 0.3 to 30 nM measured after 2 hrs by Western blot analysis. It counts as cell-based. As to conditions: Homo sapiens. A digest of the protocol: (§2)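 Ba/F3 cells stably expressing long-isoform RET-51 mutants (electroporation), cultured in RPMI/10% FCS without IL-3; RET phosphorylation read by Western blot with anti-phospho-Y905 and anti-phospho-Y1062 antibodies, ECL detection.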

Series [9] relates to Proto-oncogene tyrosine-protein kinase receptor Ret (Homo sapiens), P07949 [M918T]. Kind of series: Inhibition of RET […] M918T mutant (unknown origin) expressed in mouse BAF3 cells assessed as reduction in RET phosphorylation at Y905 residue at 0.3 to 30 nM measured after 2 hrs by Western blot analysis. It counts as cell-based. The procedure, abridged:
as §2

A further series relates to A549. Kind of series: Cytotoxicity against RET deficient human A549 cells supplemented with fresh medium containing compound for every 2 to 3 days measured during compound dosing. It counts as functional, cell-based. The procedure, abridged:
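Human RET-negative lines were seeded in six-well plates at 10000 cells/well, in 5% FCS (Nthy-ori-3-1) or 10% FCS (BCPAP, 8505-C, CALU-1, A549, PC-9). Drug or vehicle was added the day after plating, with medium changed every 2–3 days. Cells were counted every 2–3 days. IC50 was fitted from the last day of the growth curves.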

The next series deals with 8505C. Briefly: Effect on MAPK phosphorylation in RET deficient human 8505C cells at 1 to 100 nM measured after 2 hrs by western blot analysis. The format is cell-based.
For series [10], the target named is Coiled-coil domain-containing protein 6/Tyrosine-protein kinase receptor RET (Homo sapiens) (UniProt P07949+Q16204). Briefly: Inhibition of CCDC6/RET in human LC2/ad cells assessed as reduction in SHC phosphorylation at 0.3 to 30 nM measured after 2 hrs by Western blot analysis. It counts as cell-based.
Series [11] relates to Proto-oncogene tyrosine-protein kinase receptor Ret (Homo sapiens), P07949 [M918T]. Briefly: Inhibition of Ret isoform 9 M918T mutant in human MZ-CRC-1 cells assessed as reduction in SHC phosphorylation at 0.3 to 30 nM measured after 2 hrs by Western blot analysis. The format is cell-based.
The nature of series [12]: Inhibition of NCOA4/RET […] (unknown origin) expressed in mouse BAF3 cells assessed as reduction in cell proliferation supplemented with fresh medium containing compound for every 2 to 3 days and measured daily. It counts as cell-based.

Chain of Proto-oncogene tyrosine-protein kinase receptor Ret (Homo sapiens), P07949 [M918T] (P07949 whole entry M918T, canonical isoform): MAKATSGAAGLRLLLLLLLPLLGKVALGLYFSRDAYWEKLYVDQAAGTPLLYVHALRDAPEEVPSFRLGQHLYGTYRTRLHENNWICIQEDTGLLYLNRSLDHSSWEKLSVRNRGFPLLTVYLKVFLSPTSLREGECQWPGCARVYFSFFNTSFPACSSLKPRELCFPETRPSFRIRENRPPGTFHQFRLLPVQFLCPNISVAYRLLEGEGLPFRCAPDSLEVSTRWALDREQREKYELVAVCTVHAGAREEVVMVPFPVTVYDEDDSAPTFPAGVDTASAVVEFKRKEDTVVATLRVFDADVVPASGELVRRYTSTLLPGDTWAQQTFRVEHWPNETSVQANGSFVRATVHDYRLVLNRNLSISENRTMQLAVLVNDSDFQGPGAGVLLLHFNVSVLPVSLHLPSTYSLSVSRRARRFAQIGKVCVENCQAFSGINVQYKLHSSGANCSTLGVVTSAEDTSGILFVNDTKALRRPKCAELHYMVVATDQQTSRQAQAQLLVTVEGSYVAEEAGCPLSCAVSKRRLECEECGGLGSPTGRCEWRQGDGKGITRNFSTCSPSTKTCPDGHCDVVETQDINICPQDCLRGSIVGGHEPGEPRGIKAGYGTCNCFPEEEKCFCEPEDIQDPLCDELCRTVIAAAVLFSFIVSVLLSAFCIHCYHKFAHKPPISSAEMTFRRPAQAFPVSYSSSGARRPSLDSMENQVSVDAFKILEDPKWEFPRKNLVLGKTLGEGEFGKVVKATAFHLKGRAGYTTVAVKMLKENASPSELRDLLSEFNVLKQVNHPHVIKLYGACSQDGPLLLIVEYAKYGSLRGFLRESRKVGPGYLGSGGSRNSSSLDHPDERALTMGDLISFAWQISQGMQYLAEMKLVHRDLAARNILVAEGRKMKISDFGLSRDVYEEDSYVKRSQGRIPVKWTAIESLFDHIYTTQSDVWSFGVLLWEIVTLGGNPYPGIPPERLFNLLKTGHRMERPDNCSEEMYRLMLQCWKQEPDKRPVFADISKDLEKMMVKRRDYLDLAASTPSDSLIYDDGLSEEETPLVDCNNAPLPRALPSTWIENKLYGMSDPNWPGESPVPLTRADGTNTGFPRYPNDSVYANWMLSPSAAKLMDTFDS
T2 sequence (P35968 whole entry): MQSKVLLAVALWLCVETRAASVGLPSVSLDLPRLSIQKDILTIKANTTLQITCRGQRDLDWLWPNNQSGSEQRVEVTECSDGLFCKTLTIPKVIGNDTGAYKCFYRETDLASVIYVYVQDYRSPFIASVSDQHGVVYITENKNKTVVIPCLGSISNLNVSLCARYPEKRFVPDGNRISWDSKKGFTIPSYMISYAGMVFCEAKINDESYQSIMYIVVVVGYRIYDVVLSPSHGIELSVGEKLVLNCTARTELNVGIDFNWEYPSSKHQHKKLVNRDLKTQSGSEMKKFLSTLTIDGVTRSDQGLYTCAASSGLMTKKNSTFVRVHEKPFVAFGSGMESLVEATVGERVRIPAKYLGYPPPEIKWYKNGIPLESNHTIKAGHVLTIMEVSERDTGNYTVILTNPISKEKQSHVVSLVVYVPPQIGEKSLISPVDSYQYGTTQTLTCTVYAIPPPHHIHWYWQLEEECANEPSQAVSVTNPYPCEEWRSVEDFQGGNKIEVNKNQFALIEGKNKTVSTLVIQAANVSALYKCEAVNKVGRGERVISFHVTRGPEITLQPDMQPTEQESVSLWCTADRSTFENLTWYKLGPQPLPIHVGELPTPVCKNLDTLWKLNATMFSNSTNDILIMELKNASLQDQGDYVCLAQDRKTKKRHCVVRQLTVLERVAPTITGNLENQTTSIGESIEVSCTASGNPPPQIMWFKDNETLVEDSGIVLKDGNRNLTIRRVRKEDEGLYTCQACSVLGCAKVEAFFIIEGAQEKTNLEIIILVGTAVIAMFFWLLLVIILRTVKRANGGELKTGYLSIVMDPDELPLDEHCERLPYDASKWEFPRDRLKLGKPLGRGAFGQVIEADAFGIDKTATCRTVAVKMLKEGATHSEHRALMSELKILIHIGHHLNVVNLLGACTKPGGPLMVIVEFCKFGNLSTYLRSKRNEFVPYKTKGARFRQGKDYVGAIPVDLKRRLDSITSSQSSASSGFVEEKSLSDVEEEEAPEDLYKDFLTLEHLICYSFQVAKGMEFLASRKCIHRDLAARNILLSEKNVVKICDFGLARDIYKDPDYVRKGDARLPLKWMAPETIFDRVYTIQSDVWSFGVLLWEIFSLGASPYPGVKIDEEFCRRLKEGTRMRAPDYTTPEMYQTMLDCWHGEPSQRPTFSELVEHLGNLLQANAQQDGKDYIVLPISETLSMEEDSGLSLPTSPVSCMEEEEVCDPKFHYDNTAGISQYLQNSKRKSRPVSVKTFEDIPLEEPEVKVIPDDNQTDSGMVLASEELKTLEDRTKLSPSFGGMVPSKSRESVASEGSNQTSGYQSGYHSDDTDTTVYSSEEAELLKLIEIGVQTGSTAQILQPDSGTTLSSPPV
Chain of Coiled-coil domain-containing protein 6/Tyrosine-protein kinase receptor RET (Homo sapiens) (P07949 29-1114 limits assumed): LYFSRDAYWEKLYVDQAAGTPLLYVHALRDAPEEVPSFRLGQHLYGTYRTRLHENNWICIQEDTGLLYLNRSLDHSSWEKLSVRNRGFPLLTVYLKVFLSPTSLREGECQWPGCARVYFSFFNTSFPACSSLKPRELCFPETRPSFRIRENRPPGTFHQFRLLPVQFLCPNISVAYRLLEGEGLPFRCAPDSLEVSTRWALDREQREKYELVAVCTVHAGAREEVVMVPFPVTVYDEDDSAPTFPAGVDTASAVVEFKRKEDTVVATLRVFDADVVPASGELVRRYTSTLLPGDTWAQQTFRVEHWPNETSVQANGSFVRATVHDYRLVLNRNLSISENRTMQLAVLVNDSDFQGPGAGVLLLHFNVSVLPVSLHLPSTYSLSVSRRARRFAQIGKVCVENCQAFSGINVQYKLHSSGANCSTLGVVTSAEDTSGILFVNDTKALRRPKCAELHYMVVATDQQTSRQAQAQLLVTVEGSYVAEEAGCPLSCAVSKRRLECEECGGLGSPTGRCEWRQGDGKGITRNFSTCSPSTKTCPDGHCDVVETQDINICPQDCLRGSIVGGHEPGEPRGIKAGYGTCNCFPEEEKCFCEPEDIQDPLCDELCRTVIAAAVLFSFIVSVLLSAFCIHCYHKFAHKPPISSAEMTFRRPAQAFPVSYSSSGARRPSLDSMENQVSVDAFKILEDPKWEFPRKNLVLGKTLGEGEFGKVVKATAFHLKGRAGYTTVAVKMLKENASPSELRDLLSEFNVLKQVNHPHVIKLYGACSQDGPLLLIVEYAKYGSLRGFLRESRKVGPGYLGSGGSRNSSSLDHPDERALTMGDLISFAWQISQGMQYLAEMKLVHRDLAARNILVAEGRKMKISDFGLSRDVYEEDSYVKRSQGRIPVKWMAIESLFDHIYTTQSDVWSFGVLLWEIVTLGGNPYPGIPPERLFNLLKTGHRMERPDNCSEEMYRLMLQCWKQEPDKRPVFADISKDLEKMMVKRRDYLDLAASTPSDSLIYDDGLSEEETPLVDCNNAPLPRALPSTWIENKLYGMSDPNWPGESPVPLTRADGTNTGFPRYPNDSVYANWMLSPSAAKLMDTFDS
Chain of Coiled-coil domain-containing protein 6/Tyrosine-protein kinase receptor RET (Homo sapiens) (Q16204 2-474 partner limits assumed): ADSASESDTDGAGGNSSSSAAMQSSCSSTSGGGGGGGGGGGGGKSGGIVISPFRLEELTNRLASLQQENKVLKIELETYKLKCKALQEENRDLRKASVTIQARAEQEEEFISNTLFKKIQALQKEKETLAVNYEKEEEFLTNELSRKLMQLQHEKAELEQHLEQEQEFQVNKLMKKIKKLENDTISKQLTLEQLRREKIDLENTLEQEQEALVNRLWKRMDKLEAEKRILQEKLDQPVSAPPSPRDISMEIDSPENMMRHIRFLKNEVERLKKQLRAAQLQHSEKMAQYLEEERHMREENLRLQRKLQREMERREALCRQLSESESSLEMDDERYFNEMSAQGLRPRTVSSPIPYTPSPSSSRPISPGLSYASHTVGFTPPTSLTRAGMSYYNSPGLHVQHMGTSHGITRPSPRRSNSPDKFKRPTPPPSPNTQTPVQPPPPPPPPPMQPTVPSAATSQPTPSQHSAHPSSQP
Chain of Proto-oncogene tyrosine-protein kinase receptor Ret (Homo sapiens), P07949 [A883F] (P07949 whole entry A883F, canonical isoform): as the sequence (P07949 whole entry M918T, canonical isoform) above, with A883F, T918M counted along it
Chain of Proto-oncogene tyrosine-protein kinase receptor Ret (Homo sapiens), P07949 [V804L] (P07949 whole entry V804L, canonical isoform): as the sequence (P07949 whole entry M918T, canonical isoform) above, with V804L, T918M counted along it
Chain of Proto-oncogene tyrosine-protein kinase receptor Ret (Homo sapiens), P07949 [C634W] (P07949 whole entry C634W, canonical isoform): as the sequence (P07949 whole entry M918T, canonical isoform) above, with C634W, T918M counted along it

As usually defined, the pIC50 is the IC50 on a negative log10 scale, so that one unit is a factor of ten. As to `CC(C)(C)c1cc(NC(=O)Cc2ccc(-n3cnc4cc(-c5ccc(S(C)(=O)=O)cc5)ccc43)cc2)no1`, the inhibition result (in the series filed under Homo sapiens; in series [2]; in series [4]; in series [7]; with Mus musculus; in [8]) was “Active” each time. Also, the inhibition result (with BaF3; in series [9]; in [10]; in series [11]) was “Active” throughout. For the same compound, the result (in series [1]; with 8505C) was inactive. Also, the Activity entry in series [3] and in series [6] was “Non-Toxic” in each case. For the same compound, the pIC50 was 8.52 in series [5], less than 7.00 in the series on A549 and 8.51 in series [12].
